Assay outcomes as filed in PubChem BioAssay.
NPY-Y2 antag: antagonists of human neuropeptide Y receptor Y2. P49146. NPY-Y2 expressing cells, antagonist mode. inhibition, % at 2.7 µM. 140,000 compounds, 0.99% hits. AID 793; in the data active = inhibition above about 17%;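 also: 0% = vehicle with agonist challenge and 100% = reference antagonist with challenge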
Target sequence (P49146 whole entry, looked up): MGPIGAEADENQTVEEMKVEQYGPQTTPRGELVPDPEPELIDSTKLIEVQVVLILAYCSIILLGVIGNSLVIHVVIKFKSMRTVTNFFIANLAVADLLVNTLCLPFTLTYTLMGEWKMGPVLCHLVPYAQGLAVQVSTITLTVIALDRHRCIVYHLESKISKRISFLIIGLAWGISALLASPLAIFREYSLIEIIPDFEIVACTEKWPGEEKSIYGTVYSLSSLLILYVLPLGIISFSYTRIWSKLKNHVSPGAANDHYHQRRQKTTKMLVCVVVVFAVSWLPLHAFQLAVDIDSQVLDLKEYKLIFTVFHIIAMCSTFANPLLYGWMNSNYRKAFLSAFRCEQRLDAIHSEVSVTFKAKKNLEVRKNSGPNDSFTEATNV
EP2 antag: EP2 receptor (human) inhibition. AID 1422. inhibition, % at 25 µM. C6 glioma cells expressing human EP2, cAMP TR-FRET; cells stimulated with saturating PGE2. 260,000 compounds, 0.52% hits. P43116;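 active = percent inhibition above 40 after rounding to a whole number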;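 also: rat C6 glioma host cells with rolipram phosphodiesterase inhibitor present; the protocol text gives 20 µM as final concentration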
EP2 mod: modulators of human EP2 prostaglandin E2 receptor; P43116; 260,000 compounds, 0.83% hits; induction, % at 25 µM; EP2-expressing cells, cAMP HTRF FRET, PGE2 co-stimulation;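 active = compounds whose cAMP rise, as percent of the full-agonist control response, exceeds 60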;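 also: rat C6 glioma line stably carrying human EP2 under a CMV promoter; the protocol text gives 20 µM as final concentration; 100% = response of wells given 1 µM PGE2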
NPY-Y2 PAM-ag: potentiates or activates human NPY-Y2 receptor | AID 1359 | cells expressing NPY-Y2, potentiator/agonist read-out | P49146 | 220,000 compounds, 0.45% hits | activation, % at 3.6 µM; in the data active = activation above about 27%;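 also: cells stimulated with NPY near EC25 plus isoproterenol at EC100; 0% = vehicle plus submaximal agonist and 100% = vehicle plus saturating agonist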
NPY-Y1 antag: blocks the human neuropeptide Y Y1 receptor. HEK293-CNG Y1 cells, membrane potential fluorescence; NPY at EC95, then isoproterenol. inhibition, % at 3.6 µM. 200,000 compounds, 1% hits;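 active = inhibition above the campaign mean inhibition of all tested compounds plus 3 SD, cut at about 20% in these data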;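 also: 0% = DMSO wells given NPY plus isoproterenol and 100% = isoproterenol alone without NPY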
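Test system – HEK293 Y1/CNG channel cell line · Also added – NPY agonist 25 nM, then isoproterenol 1 µM plus Ro 20-1724 25 µM · Compound dosing – one concentration, 3.6 µM, in 0.4% DMSO · Schedule – compound incubation 1 h at room temperature, readout 45 min post-stimulation · Technique – fluorescence, membrane potential probe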
NPY1 pot ag: potentiates or activates human NPY-Y1 receptor; NPY-Y1 expressing cells, potentiator/agonist activation; P25929; 220,000 compounds, 0.37% hits; AID 1304; activation, % at 3.6 µM; in the data active = activation above about 33%, passing the limit was not always enough;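 also: cells stimulated with NPY at EC10 then isoproterenol at EC100; 0% = low agonist plus stimulus and 100% = saturating agonist plus stimulus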
EP2 confirm: human EP2 receptor cAMP induction, negative in counter-screens; 1,300 compounds, 47% hits; calls only at 20 µM (by protocol); AID 1080; C6 glioma EP2 cells, cAMP HTRF induction; plus low (about EC15) PGE2 agonist; shares compounds with EP2 mod;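 active = cAMP induction above 50% in the main assay while under 30% in all four parallel counter assays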;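 also: rat C6 glioma cells stably expressing human EP2 receptor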
* = called active by the depositor; i = inactive; . = not tested or not shown; + = active, no number; ! = not confirmed by another sample. Only some compounds are listed: those with a hit (about 2.8% of all), similar ones and a draw of the others.

SMILES	NPY-Y2 antag	EP2 antag	EP2 mod	NPY-Y2 PAM-ag	NPY-Y1 antag	NPY1 pot ag	EP2 confirm
C=C1CCC2C(CC2(C)C)C(=C)CC/C1=N/O (centres undefined)	.	15	55	.	.	.	i
C[C@@H](Cn1nnc2ccccc21)NC(=O)CCn1nnc2ccccc21	.	6	22	.	.	.	.
COc1ccccc1NC(=O)c1ccc(Br)o1	3	13	-11	-4	6	-37	.
CCOC(=O)c1c(NC(=O)c2cccs2)sc(C)c1CC	3	9	59	-18	3	-19	i
Cc1cc(-c2sccc2C)nc(-n2cccc2)n1	3	5	75*	-25	9	-33	+
COCCn1c(SCC(=O)NCCc2ccccc2)nnc1-c1ccco1	1	5	67*	-3	4	-1	i
Cc1ccc(Cl)cc1NC1=NC(=S)N(C(C)C)C12CCCCC2	0	7	93*	-1	1	-12	+
CCCCNc1nc(N(C)c2ccccc2)nc(-n2ccnc2)n1	3	2	77*	16	3	0	+
CCCCCCP(=O)(O)c1ccccc1	5	3	21	-13	-2	-70	.
C/C(CCC(C)C)=N\NC(=S)NCc1ccccc1	.	8	66*	-4	8	0	+
C/C(=N\N(Cc1ccccc1)c1ccccc1)c1ccncc1	.	17	75*	9	1	-4	+
CCN(CC)S(=O)(=O)c1ccc(Cl)c(NC(=O)c2cc(Cl)cc(Cl)c2)c1	-1	7	9	1	2	0	.
CC(=O)Nc1ccc(NC(=O)C2CCCO2)cc1 (centres undefined)	.	13	1	.	.	.	.
COc1cccc2[nH]c3c(N4CCCCC4)ncnc3c12	0	4	94*	-10	5	-53	+
CCC(CN1CCC(C)CC1)NC(=O)Cc1c(C)nn(-c2ccccc2C)c1C (centres undefined)	.	6	-7	.	.	.	.
CCCCn1c(=O)c2ccccc2c2ccccc2c1=O	6	9	82*	-17	9	-16	+
CCO/C=C1/C(=O)N(C(C)=O)c2ccccc21	1	4	21	-2	-1	-4	.
CCCn1cnc2sc(CC)cc2c1=O	0	8	50	7	1	-79	i
CCOC(=O)c1c(NC(=O)CSC(=S)N(C)C)sc(C)c1C	2	9	66*	-3	-3	-47	+
O=C(CCN1CCCCC1c1cccnc1)NCc1ccccc1 (centres undefined)	3	8	11	-17	-1	1	.
Cc1cc(C)nc(NC(=O)c2ccc(C)c([N+](=O)[O-])c2)n1	1	14	13	-9	7	4	.
CCOc1ccccc1CNCc1ccc(C(=O)O)cc1	.	4	29	-11	-4	-4	.
Cc1ccc(-n2c(C)nc3oc4ccccc4c(=O)c3c2=O)cc1	3	16	16	-2	9	7	.
CCN1CCCC1CN(Cc1ccc(OC)c(O)c1)Cc1ccccn1 (centres undefined)	.	3	2	.	.	.	.
O=C(Nc1ccccc1N1CCOCC1)c1cccnc1Cl	.	7	-5	1	-6	7	.
SMILES	NPY-Y2 antag	EP2 antag	EP2 mod	NPY-Y2 PAM-ag	NPY-Y1 antag	NPY1 pot ag	EP2 confirm
Cc1sc(NC(=O)c2cccs2)c(C(=O)OC(C)C)c1C	4	8	78*	-4	6	-2	+
C[N+]1(CC(=O)c2ccccc2)CCOCC1	.	6	17	.	.	.	.
COCCCNc1nc(-c2cccc(Cl)c2)nc2ccccc12	.	14	-59	.	.	.	.
Cc1ccc(C)c(NC(=S)N(Cc2ccco2)C(C)c2cccs2)c1 (centres undefined)	.	5	68*	-3	2	10	i
Cn1cccc1/C=C1\CC(C(C)(C)C)C/C(=C\c2cccn2C)C1=O (centres undefined)	-1	4	71*	-3	-1	-3	+
Cc1ccc(S(=O)(=O)c2c(C)cc(C)nc2Cl)cc1	1	16	-8	8	2	-3	.
NS(=O)(=O)c1ccc(NCc2cnc3ccccc3n2)cc1	.	10	71*	.	.	.	i
CC(C)OC(=O)c1c(NC(=O)CCn2nnc3ccccc32)sc2c1CCCC2	5	11	53	-4	7	3	i
O=C(O)c1ccc(N2C(=O)/C(=C/C=C/c3ccccc3)SC2=S)cc1	.	13	80*	10	2	15	+
c1cncc(-c2nc(N3CCOCC3)c3c4c(sc3n2)CCC4)c1	.	6	59	-14	0	-18	i
CCN(CC(=O)Nc1c(F)cccc1F)C(=O)Cc1ccccc1	.	10	5	4	3	-2	.
O=C(O)COc1ccc(/C=C/c2ccc3cccc([N+](=O)[O-])c3n2)cc1	-1	6	89*	5	-5	-20	+
CCOC(=O)C1CCCN(c2c(C(=O)c3ccccc3)cnc3ccc(OC)cc23)C1 (centres undefined)	.	7	68*	-9	8	-13	i
COc1ccc(-c2nc(-c3cccc(C)c3)no2)cc1OC	7	15	-66	8	6	31	.
COc1ccc(-n2nnnc2SCC(=O)Nc2cccc(C)c2)cc1	.	9	-70	.	.	.	.
COc1cccc(-c2nc(N3CC(C)CC(C)C3)c3ccccc3n2)c1O (centres undefined)	-1	.	70*	1	9	7	+
C=CCn1c(=O)c2c(nc(-c3ccc(S(=O)(=O)O)cc3)n2C)n(C)c1=O	.	19	66*	.	.	.	i
CCOc1ccccc1NC(=O)c1ccccc1-c1nc(-c2ccccc2)no1	18*	8	66*	-40	25*	-80	i
CCOC(=O)C1=C(C)NC(C)=C(C(=O)OC)C1c1cccc(Cl)c1Cl (centres undefined)	3	9	65*!	-3	-3	-14	i
c1ccc(-c2noc(-c3cccc4ccccc34)n2)cc1	9	3	69*	-13	10	-25	i
Cc1nc(NC2CCN(C(=O)C3(c4ccccc4)CC3)CC2)[nH]c(=O)c1C	.	7	-4	.	.	.	.
O=C(Cn1nnc2ccccc21)Nc1ccc(Cl)cc1	.	16	-43	.	.	.	.
O=C(CCc1ccc(O)cc1)c1c(O)cc(O)cc1O	.	9	-4	.	.	.	.
CCC(C)(C)n1nnnc1C(c1ccc(OC)c(OC)c1)N1CCN(c2ccccc2)CC1 (centres undefined)	14	6	11	-10	18	3	.
